Measured values reported in ChEMBL document CHEMBL5303300, “EUbOPEN Chemogenomics Library - Multiplex” (2023).
Values joined by “and” are separate entries in the source; they are usually repeats but may differ in a detail not shown here. Equal values may be shown once.

Experiments:
Type in all cases: toxicity, cell-based
HEK-293T = assay: Multiplex assay against HEK293T; settings: human, number of replicates 2
Outline: (§1)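 At seeding, live cells were stained with Hoechst33342, BioTracker Green Microtubule Cytoskeleton Dye, MitoTracker Red and Annexin V Alexa Fluor 680. After compound addition they were imaged on a CQ1 microscope at 37°C and 5% CO2, and CellPathfinder machine-learning gating sorted them into Hoechst high-intensity objects or normal cells, with normal cells further split into healthy, pyknosed or fragmented nuclei and pyknosed cells into mitotic or apoptotic. Tubulin, mitochondrial-mass and membrane-permeability phenotypes are given as per cents of cells with healthy nuclei.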

Fibroblast = assay: Multiplex assay against human fibroblast; settings: number of replicates 2; outline: as §1
U2OS = assay: Multiplex assay against U2OS; settings: human, number of replicates 2; outline: as §1
[1] = 12 h, 1 µM, compound concentration 1 uM
[2] = 12 h, 10 µM, compound concentration 10 uM
[3] = 24 h, 1 µM, compound concentration 1 uM
[4] = 24 h, 10 µM, compound concentration 10 uM
[5] = 48 h, 1 µM, compound concentration 1 uM
[6] = 48 h, 10 µM, compound concentration 10 uM

## CC(=O)N(CCN(C)C)c1ccc(N/C(=C2\C(=O)Nc3cc(Cl)ccc32)c2ccccc2)cn1
HEK-293T; [1]
  Population Apoptotic (%): 32% and 41%
  Population Fragmented Nuclei (%): 2%
  Population Healthy Nuclei (%): 84% and 85%
  Population Hoechst High Intensity Objects (%): 5%
  Population Membrane Permeable-Phenotype (%): 2% and 3%
  Population Mitochondria Different-Phenotype (%): 23% and 26%
  Population Mitotic Cells (%): 67% and 58%
  Population Normal (%): 94%
  Population Pyknosed Nuclei (%): 12%
  Population Tubulin-Different-Phenotype (%): 65% and 70%
  Total Cell Count: 666 and 654
HEK-293T; [2]
  Population Apoptotic (%): 64% and 79%
  Population Fragmented Nuclei (%): 3% and 4%
  Population Healthy Nuclei (%): 77% and 71%
  Population Hoechst High Intensity Objects (%): 14% and 17%
  Population Membrane Permeable-Phenotype (%): 1% and 3%
  Population Mitochondria Different-Phenotype (%): 93% and 91%
  Population Mitotic Cells (%): 35% and 20%
  Population Normal (%): 85% and 82%
  Population Pyknosed Nuclei (%): 19% and 24%
  Population Tubulin-Different-Phenotype (%): 90% and 92%
  Total Cell Count: 227 and 197
HEK-293T; [3]
  Population Apoptotic (%): 28%
  Population Fragmented Nuclei (%): 1% and 4%
  Population Healthy Nuclei (%): 89% and 87%
  Population Hoechst High Intensity Objects (%): 6% and 7%
  Population Membrane Permeable-Phenotype (%): 1% and 3%
  Population Mitochondria Different-Phenotype (%): 12% and 10%
  Population Mitotic Cells (%): 71%
  Population Normal (%): 93% and 92%
  Population Pyknosed Nuclei (%): 9% and 8%
  Population Tubulin-Different-Phenotype (%): 51% and 49%
  Total Cell Count: 869 and 891
HEK-293T; [4]
  Population Apoptotic (%): 87% and 94%
  Population Fragmented Nuclei (%): 6% and 4%
  Population Healthy Nuclei (%): 80% and 83%
  Population Hoechst High Intensity Objects (%): 20% and 23%
  Population Membrane Permeable-Phenotype (%): 0% and 2%
  Population Mitochondria Different-Phenotype (%): 95% and 92%
  Population Mitotic Cells (%): 12% and 5%
  Population Normal (%): 79% and 76%
  Population Pyknosed Nuclei (%): 13% and 12%
  Population Tubulin-Different-Phenotype (%): 93% and 92%
  Total Cell Count: 229 and 181
HEK-293T; [5]
  Population Apoptotic (%): 12% and 13%
  Population Fragmented Nuclei (%): 11% and 6%
  Population Healthy Nuclei (%): 83% and 88%
  Population Hoechst High Intensity Objects (%): 7% and 9%
  Population Membrane Permeable-Phenotype (%): 3%
  Population Mitochondria Different-Phenotype (%): 1% and 3%
  Population Mitotic Cells (%): 87% and 86%
  Population Normal (%): 93% and 90%
  Population Pyknosed Nuclei (%): 4% and 5%
  Population Tubulin-Different-Phenotype (%): 25% and 29%
  Total Cell Count: 1828 and 1568
HEK-293T; [6]
  Population Apoptotic (%): 86% and 90%
  Population Fragmented Nuclei (%): 9% and 5%
  Population Healthy Nuclei (%): 81% and 83%
  Population Hoechst High Intensity Objects (%): 20% and 19%
  Population Membrane Permeable-Phenotype (%): 0% and 3%
  Population Mitochondria Different-Phenotype (%): 77% and 80%
  Population Mitotic Cells (%): 13% and 10%
  Population Normal (%): 79% and 80%
  Population Pyknosed Nuclei (%): 8% and 10%
  Population Tubulin-Different-Phenotype (%): 93%
  Total Cell Count: 324 and 235
Fibroblast; [1]
  Population Apoptotic (%): 45% and 32%
  Population Fragmented Nuclei (%): 15% and 19%
  Population Healthy Nuclei (%): 54% and 64%
  Population Hoechst High Intensity Objects (%): 0%
  Population Membrane Permeable-Phenotype (%): 13% and 3%
  Population Mitochondria Different-Phenotype (%): 2% and 4%
  Population Mitotic Cells (%): 54% and 67%
  Population Normal (%): 100%
  Population Pyknosed Nuclei (%): 30% and 16%
  Population Tubulin-Different-Phenotype (%): 26% and 21%
  Total Cell Count: 176 and 230
Fibroblast; [2]
  Population Apoptotic (%): 60% and 50%
  Population Fragmented Nuclei (%): 15% and 20%
  Population Healthy Nuclei (%): 50% and 56%
  Population Hoechst High Intensity Objects (%): 0%
  Population Membrane Permeable-Phenotype (%): 6% and 10%
  Population Mitochondria Different-Phenotype (%): 35% and 27%
  Population Mitotic Cells (%): 39% and 50%
  Population Normal (%): 100% and 99%
  Population Pyknosed Nuclei (%): 33% and 22%
  Population Tubulin-Different-Phenotype (%): 88% and 81%
  Total Cell Count: 151 and 211
Fibroblast; [3]
  Population Apoptotic (%): 60% and 63%
  Population Fragmented Nuclei (%): 17% and 22%
  Population Healthy Nuclei (%): 56% and 62%
  Population Hoechst High Intensity Objects (%): 0%
  Population Membrane Permeable-Phenotype (%): 7%
  Population Mitochondria Different-Phenotype (%): 1% and 4%
  Population Mitotic Cells (%): 39% and 36%
  Population Normal (%): 99%
  Population Pyknosed Nuclei (%): 26% and 15%
  Population Tubulin-Different-Phenotype (%): 25% and 24%
  Total Cell Count: 176 and 221
Fibroblast; [4]
  Population Apoptotic (%): 81% and 82%
  Population Fragmented Nuclei (%): 17% and 15%
  Population Healthy Nuclei (%): 41% and 46%
  Population Hoechst High Intensity Objects (%): 2% and 0%
  Population Membrane Permeable-Phenotype (%): 8% and 3%
  Population Mitochondria Different-Phenotype (%): 63% and 70%
  Population Mitotic Cells (%): 18% and 17%
  Population Normal (%): 97% and 100%
  Population Pyknosed Nuclei (%): 41% and 37%
  Population Tubulin-Different-Phenotype (%): 90% and 83%
  Total Cell Count: 149 and 170
Fibroblast; [5]
  Population Apoptotic (%): 80% and 68%
  Population Fragmented Nuclei (%): 19% and 25%
  Population Healthy Nuclei (%): 59% and 61%
  Population Hoechst High Intensity Objects (%): 0%
  Population Membrane Permeable-Phenotype (%): 9% and 7%
  Population Mitochondria Different-Phenotype (%): 2% and 5%
  Population Mitotic Cells (%): 20% and 31%
  Population Normal (%): 99% and 100%
  Population Pyknosed Nuclei (%): 21% and 13%
  Population Tubulin-Different-Phenotype (%): 36% and 29%
  Total Cell Count: 167 and 217
Fibroblast; [6]
  Population Apoptotic (%): 94% and 95%
  Population Fragmented Nuclei (%): 25% and 23%
  Population Healthy Nuclei (%): 25% and 17%
  Population Hoechst High Intensity Objects (%): 0%
  Population Membrane Permeable-Phenotype (%): 15% and 6%
  Population Mitochondria Different-Phenotype (%): 48% and 43%
  Population Mitotic Cells (%): 5% and 4%
  Population Normal (%): 99% and 100%
  Population Pyknosed Nuclei (%): 48% and 58%
  Population Tubulin-Different-Phenotype (%): 89% and 81%
  Total Cell Count: 152 and 178
U2OS; [1]
  Population Apoptotic (%): 72% and 71%
  Population Healthy Nuclei (%): 84% and 68%
  Population Hoechst High Intensity Objects (%): 0% and 1%
  Population Membrane Permeable-Phenotype (%): 1% and 10%
  Population Mitochondria Different-Phenotype (%): 0% and 2%
  Population Mitotic Cells (%): 27% and 28%
  Population Normal (%): 100% and 98%
  Population Pyknosed Nuclei (%): 11% and 12%
  Population Tubulin-Different-Phenotype (%): 52% and 23%
U2OS; [2]
  Population Apoptotic (%): 64% and 80%
  Population Fragmented Nuclei (%): 11% and 8%
  Population Healthy Nuclei (%): 54% and 60%
  Population Hoechst High Intensity Objects (%): 0% and 1%
  Population Membrane Permeable-Phenotype (%): 13% and 19%
  Population Mitochondria Different-Phenotype (%): 86% and 59%
  Population Mitotic Cells (%): 35% and 19%
  Population Normal (%): 100% and 98%
  Population Pyknosed Nuclei (%): 33% and 30%
  Population Tubulin-Different-Phenotype (%): 86% and 71%
U2OS; [3]
  Population Apoptotic (%): 72% and 40%
  Population Fragmented Nuclei (%): 3% and 11%
  Population Healthy Nuclei (%): 85% and 79%
  Population Hoechst High Intensity Objects (%): 0% and 1%
  Population Membrane Permeable-Phenotype (%): 2% and 4%
  Population Mitochondria Different-Phenotype (%): 0%
  Population Mitotic Cells (%): 27% and 60%
  Population Normal (%): 100% and 98%
  Population Pyknosed Nuclei (%): 10% and 9%
  Population Tubulin-Different-Phenotype (%): 59% and 33%
U2OS; [4]
  Population Apoptotic (%): 93% and 88%
  Population Fragmented Nuclei (%): 10% and 16%
  Population Healthy Nuclei (%): 31% and 23%
  Population Hoechst High Intensity Objects (%): 3% and 4%
  Population Membrane Permeable-Phenotype (%): 61% and 50%
  Population Mitochondria Different-Phenotype (%): 76% and 90%
  Population Mitotic Cells (%): 6% and 11%
  Population Normal (%): 96% and 95%
  Population Pyknosed Nuclei (%): 57% and 60%
  Population Tubulin-Different-Phenotype (%): 87% and 90%
U2OS; [5]
  Population Apoptotic (%): 82% and 88%
  Population Fragmented Nuclei (%): 3% and 13%
  Population Healthy Nuclei (%): 86% and 66%
  Population Hoechst High Intensity Objects (%): 0%
  Population Membrane Permeable-Phenotype (%): 2% and 10%
  Population Mitochondria Different-Phenotype (%): 1% and 5%
  Population Mitotic Cells (%): 18% and 11%
  Population Normal (%): 99% and 100%
  Population Pyknosed Nuclei (%): 9% and 19%
  Population Tubulin-Different-Phenotype (%): 67% and 47%
U2OS; [6]
  Population Apoptotic (%): 92% and 100%
  Population Fragmented Nuclei (%): 26% and 38%
  Population Healthy Nuclei (%): 11% and 2%
  Population Hoechst High Intensity Objects (%): 3% and 2%
  Population Membrane Permeable-Phenotype (%): 52% and 100%
  Population Mitochondria Different-Phenotype (%): 48% and 100%
  Population Mitotic Cells (%): 7% and 0%
  Population Normal (%): 96% and 98%
  Population Pyknosed Nuclei (%): 61% and 59%
  Population Tubulin-Different-Phenotype (%): 100%
